Source: PubChem
Most compounds without a hit are left out; they make up all but 3.1% or so of the library.
hERG rescue: compounds protecting human hERG from proarrhythmic drug block; 0.51% of 310,000 active; activation (rescue from dofetilide block), less the hit threshold, % at 10 µM; CHO-hERG, FluxOR thallium flux, dofetilide IC70 present;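 active = activation above the mean of controls blocked by dofetilide plus 5 SD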;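 note: thallium influx through hERG after potassium depolarization seen as dye fluorescence rise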
KCNK9 inh: inhibitors of human KCNK9 two-pore domain potassium channel | HEK293 KCNK9, FluxOR thallium flux fluorescence; hits give low values | AID 488922 | Q9NPC2 | 1.2% of 310,000 active | B-score at 10 µM;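 active = ratio B-score over 3 SD below the library mean, with starting fluorescence within 5 SD of its mean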;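 note: negative B-score means less thallium flux so channel inhibition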
KCNQ1 block: human KCNQ1 channel inhibition | 1.3% of 310,000 active | CHO-K1 KCNQ1, FluxOR thallium flux fluorescence; hits give high values | AID 2642 | P51787 | B-score at 10 µM;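 active = compounds whose thallium flux B-score, printed positive for inhibition, exceeds three library SD while starting fluorescence stays within three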;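 note: channel opened by potassium depolarization with thallium stimulus after 20 min compound exposure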
KCNK3 block: human KCNK3 channel inhibition, primary screen; O14649; CHO-KCNK3 thallium flux, FluxOR fluorescence; hits give low values; B-score at 10 µM; 0.84% of 340,000 active; AID 602410;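 active = B-score under library mean minus 4 SD, starting fluorescence ratio at most library mean plus 5 SD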;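 note: more negative B-score means stronger inhibition of thallium flux through KCNK3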
KCNQ1 pot: human KCNQ1 channel potentiation or activation; CHO-K1 KCNQ1, thallium flux FluxOR fluorescence; hits give high values; B-score at 10 µM; 0.35% of 310,000 active;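 active = fluorescence ratio B-score, a plate-corrected score, at least three library SD, with initial intensity B-score within 5 SD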
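Schedule – 37 °C overnight plating, 90-min dark dye load, 20-min compound pretreatment · System – stable KCNQ1 CHO-K1 line · Probe or stimulus – thallium- and potassium-containing depolarizing buffer · Measured by – kinetic FluxOR fluorescence, 10 s baseline plus 110 s post-stimulus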
KCNQ1 block val: human KCNQ1 channel inhibition, validation assay. shares compounds with KCNQ1 block. KCNQ1 cell line, FluxOR thallium flux fluorescence. inhibition, % at 10 µM. 93% of 1,600 active. AID 588353;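 active = primary screen active, with duplicate mean exceeding buffer control mean plus 3 SD of buffer wells, cut at about 28% in these data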;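 note: 0% = buffer control ratio and 100% = XE991 inhibitor control ratio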
CHO Tl flux: counter-screen for KCNQ1 inhibitors: effect in parental CHO cells; AID 588366; fluorescence ratio (Tl flux) at 10 µM; shares compounds with KCNQ1 block; 21% of 1,600 active; parental CHO-K1, FluxOR thallium flux fluorescence ratio; hits give low values; zero means no signal rise above baseline;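 active = mean of duplicate thallium-flux fluorescence ratios in parental host cells more than 5 SD below the buffer control mean, cut at about 0.38 in these data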;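 note: ratio is peak minus minimum fluorescence divided by baseline fluorescence; actives read low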
KCNQ1 APC inh: human KCNQ1 inhibition validated by electrophysiology; shares compounds with KCNQ1 block; KCNQ1-CHO cells, automated patch clamp current; calls only at 10 µM; 20% of 490 active;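 active = KCNQ1 current drop exceeding 3 SD of negative control wells, seen in both duplicate runs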;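 note: steady state current during a 2 s step from -80 to +40 mV; negative values mean current inhibition and positive values mean potentiation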
KCNQ2 inh: KCNQ1 inhibitor that also blocks rat KCNQ2 channel; inhibition, % at 10 µM; 71% of 1,600 active; shares compounds with KCNQ1 block; KCNQ2 cells, FluxOR thallium flux fluorescence;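 active = mean percent inhibition of the KCNQ2 thallium signal more than 5 SD above the buffer-only control wells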;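 note: KCNQ2 expressed in CHO cells; 0% = buffer control wells and 100% = XE-991 inhibitor control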
Target sequence (O88943 whole entry, looked up): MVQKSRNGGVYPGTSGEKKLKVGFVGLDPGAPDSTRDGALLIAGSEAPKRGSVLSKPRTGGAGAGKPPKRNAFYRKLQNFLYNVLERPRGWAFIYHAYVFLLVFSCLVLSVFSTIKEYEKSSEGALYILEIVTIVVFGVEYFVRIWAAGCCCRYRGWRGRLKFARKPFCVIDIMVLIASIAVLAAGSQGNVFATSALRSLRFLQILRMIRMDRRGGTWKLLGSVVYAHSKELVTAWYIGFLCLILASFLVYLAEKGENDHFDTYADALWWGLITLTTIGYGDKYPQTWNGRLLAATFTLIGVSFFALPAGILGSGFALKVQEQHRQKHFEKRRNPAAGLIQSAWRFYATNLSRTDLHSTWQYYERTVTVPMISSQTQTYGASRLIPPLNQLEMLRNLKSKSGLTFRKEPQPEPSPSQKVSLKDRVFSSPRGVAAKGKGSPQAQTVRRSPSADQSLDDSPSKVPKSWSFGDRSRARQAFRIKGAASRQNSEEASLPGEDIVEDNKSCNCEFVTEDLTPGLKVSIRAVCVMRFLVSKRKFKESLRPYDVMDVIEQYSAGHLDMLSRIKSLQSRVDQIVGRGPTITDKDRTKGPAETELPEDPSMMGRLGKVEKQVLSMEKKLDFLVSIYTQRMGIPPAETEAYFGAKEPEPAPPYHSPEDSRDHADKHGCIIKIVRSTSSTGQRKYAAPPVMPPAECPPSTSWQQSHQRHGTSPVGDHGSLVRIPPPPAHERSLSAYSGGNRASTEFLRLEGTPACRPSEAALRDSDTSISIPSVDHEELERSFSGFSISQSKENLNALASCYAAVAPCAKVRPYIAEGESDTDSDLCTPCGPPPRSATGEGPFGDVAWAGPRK
KCNQ1-KCNE1 inh: selectivity of KCNQ1 inhibitors: inhibition of human KCNQ1/KCNE1 channel. shares compounds with KCNQ1 block. KCNQ1/KCNE1 cells, FluxOR thallium flux fluorescence. inhibition, % at 10 µM. 77% of 1,600 active. AID 652147;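 active = mean percent inhibition of duplicate wells above the buffer-only control mean plus 3 SD of those controls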;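 note: 0% = buffer only wells and 100% = XE-991 inhibitor control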
KCNK9 inh conf: human KCNK9 inhibitor confirmation. shares compounds with KCNK9 inh. HEK293 KCNK9 cells, FluxOR thallium flux fluorescence. inhibition, % at 10 µM. 43% of 4,900 active;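 active = thallium signal inhibited by more than 5 SD of the compound-free buffer control wells, on both duplicate plates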;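 note: 0% = assay buffer control wells without compound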
Kir2-1 spec: tests whether KCNK9 modulators also affect mouse Kir2.1; shares compounds with KCNK9 inh; Kir2.1 cells, FluxOR thallium flux fluorescence; inhibition, % at 10 µM; 4% of 4,900 active; AID 492993;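 active = thallium signal drop more than 5 SD beyond the mean of the no-compound control wells, seen in both duplicate plates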;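 note: signal is fluorescence rise after thallium addition divided by baseline fluorescence; plate controls were assay buffer only for no effect and full block by chlorpromazine control for full effect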
HEK293 Tl ctr: second check of KCNK9 modulator effects in non-induced HEK293 cells; 40% of 4,900 active; AID 492997; inhibition, % at 10 µM; FluxOR thallium flux; shares compounds with KCNK9 inh;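 active = thallium signal drop beyond 5 SD of the untreated control mean, on both duplicate plates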;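 note: plate controls were buffer only IC0 wells for no effect and SID17386958 at its maximal inhibitory level for full effect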
KCNK3 confirm: confirmation of human KCNK3 two-pore domain potassium channel inhibitors | 99% of 2,400 active | shares compounds with KCNK3 block | CHO-KCNK3 thallium flux, FluxOR fluorescence; 0% buffer, 100% carvedilol maximal block | ratio percent of control, % at 10 µM;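 active = ratio percent of control, averaged over triplicates, above buffer control mean plus 5 SD, cut at about 64% in these data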;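 note: ratio is the fluorescence rise from min to max over baseline after thallium stimulus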
KCNK3 uninduced: activity in cells without induced KCNK3 expression; shares compounds with KCNK3 block; non-induced KCNK3 parental cells, FluxOR thallium flux; hits give low values; thallium flux ratio (lower = more inhibition) at 10 µM; 40% of 2,400 active; AID 651747;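 active = thallium flux ratio, averaged over three wells, more than 5 SD below the buffer control mean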;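 note: host cells are CHO cells without KCNK3 induction; ratio is peak minus trough fluorescence over baseline then normalized to buffer controls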
Starred values were filed as active, the others as inactive; i = inactive; nt = no result shown; + = active, no number.

SMILES	hERG rescue	KCNK9 inh	KCNQ1 block	KCNK3 block	KCNQ1 pot	KCNQ1 block val	CHO Tl flux	KCNQ2 inh	KCNQ1-KCNE1 inh	KCNK3 confirm	KCNK3 uninduced	others
O=C(O)c1ccc(NC2=C(Cl)C(=O)c3ccccc3C2=O)cc1	-44.7	-12.4*	15*	-11.7*	i	167.0*	0.261*	117.7%*	+	137.0*	0.0923*
CCCCC(=O)Nc1ccc(N2CCN(C(=O)c3ccco3)CC2)cc1	-14.0	i	i	i	i	nt	nt	nt	nt	nt	nt
COc1ccc(C(=O)C2CCCN(C(=O)c3noc4c3CCCC4)C2)c(C)c1 (configuration not stated)	-4.5	i	i	i	i	nt	nt	nt	nt	nt	nt	KCNK9 inh conf=i;Kir2-1 spec=i;HEK293 Tl ctr=i
CN(CC(=O)Nc1cccc(S(=O)(=O)N2CCOCC2)c1)CC(=O)Nc1ccc(Cl)c(C(F)(F)F)c1	-27.2	i	8*	-11.5*	i	118.5*	0.432	93.3%*	54.0%*	119.7*	0.136*	KCNQ1 APC inh=i
CC(C(=O)NCC1CCCCC1)N(C)Cc1ccc(Br)cc1 (configuration not stated)	-6.5	i	8*	-15*	i	69.0*	0.391	92.0%*	66.0%*	120.7*	0.156*
COc1ccccc1NC(=O)c1cc2cc(Br)ccc2cc1O	-22.3	i	9*	-8.76*	i	126.0*	0.445	97.0%*	107.0%*	135.0*	0.105*	KCNQ1 APC inh=i
COc1ccc(C(=O)C2CCCN(C(=O)c3noc4c3CCCC4)C2)cc1F (configuration not stated)	0.2	i	i	i	i	nt	nt	nt	nt	nt	nt	KCNK9 inh conf=i;Kir2-1 spec=i;HEK293 Tl ctr=i
CCCCNC(=S)Nc1ccc(Oc2ccccc2)cc1	-22.1	-7.45*	6*	-9.72*	i	39.0*	0.54	i	67.5%*	95.7*	i
Cc1cccc(OCc2nnc(SCC(=O)N3c4ccccc4CCc4ccccc43)o2)c1	-14.9	i	i	i	i	nt	nt	nt	nt	nt	nt
Cc1cc(C)cc(OCC(O)CN2CCC(CN3C(=O)c4cccc5cccc(c45)C3=O)CC2)c1 (configuration not stated)	-36.2	i	9*	-9.54*	i	128.5*	0.384	99.0%*	138.5%*	110.7*	i	KCNQ1 APC inh=i;KCNK9 inh conf=i;Kir2-1 spec=i;HEK293 Tl ctr=i
COc1ccccc1/C=C/C(=O)OCCN1C(=O)c2ccccc2C1=O	0.0	i	i	i	i	nt	nt	nt	nt	nt	nt
Cc1ccc(NC(=S)Nc2cccnc2)c(S(=O)(=O)N2CCCCC2)c1	-23.3	i	13*	-11.9*	i	97.0*	0.507	i	68.5%*	110.3*	i	KCNQ1 APC inh=i
O=C(O)c1cccc(NC2=C(Cl)C(=O)c3ccccc3C2=O)c1	-28.6	i	16*	-8.71*	i	155.0*	0.28*	118.7%*	+	126.3*	0.123*
CNc1oc(-c2cccc3ccccc23)nc1C#N	1.1	i	i	i	i	nt	nt	nt	nt	nt	nt
COc1ccc2nc3c(cc2c1)c(NC(=O)c1cccs1)nn3CC(C)C	-14.4	-8.96*	6*	-9.84*	i	143.5*	0.287*	126.7%*	+	93.7*	0.148*	KCNK9 inh conf=i;Kir2-1 spec=i;HEK293 Tl ctr=i
CN(C)S(=O)(=O)c1ccc(N2CCCC2)c(C(=O)NCC2COc3ccccc3O2)c1 (configuration not stated)	-15.9	i	i	i	i	nt	nt	nt	nt	nt	nt	KCNK9 inh conf=i;Kir2-1 spec=i;HEK293 Tl ctr=i
S=C(c1ccc(-c2cccc(Cl)c2)o1)N1CCCCC1	-9.4	-8.82*	6*	i	i	92.5*	0.413	86.7%*	100.5%*	nt	nt	KCNQ1 APC inh=i;KCNK9 inh conf=32.5%*;Kir2-1 spec=i;HEK293 Tl ctr=32.5%*
COc1cccc(OCc2nc(-c3ccc(Br)o3)no2)c1	-12.9	i	i	i	i	nt	nt	nt	nt	nt	nt	KCNK9 inh conf=i;Kir2-1 spec=i;HEK293 Tl ctr=i
S=C(N/N=C/c1ccc(Cl)c(Cl)c1)Nc1ccccc1Cl	-3.6	i	i	i	i	nt	nt	nt	nt	nt	nt
CCn1c(=NC(=O)C2COc3ccccc3O2)sc2c(OC)ccc(OC)c21 (configuration not stated)	-14.8	-6.61*	7*	-10.1*	i	79.5*	0.385	81.7%*	125.5%*	112.0*	i
CCN(c1ccccc1)c1nc(C#N)nc(N(CC)c2ccccc2)n1	-9.9	i	7*	-11*	i	105.5*	0.367*	112.3%*	80.0%*	102.0*	i	KCNK9 inh conf=i;Kir2-1 spec=i;HEK293 Tl ctr=i
O=C(O)COc1ccc(/C=C/c2nc(-c3ccccc3O)n[nH]2)cc1	-6.9	i	i	i	i	nt	nt	nt	nt	nt	nt
CC(C)OCCCn1c(SCC(=O)N2CCc3ccccc32)nc2ccccc2c1=O	-10.5	i	i	i	i	nt	nt	nt	nt	nt	nt
CSc1ccc(CN(C)C(C)C(=O)NCC2CCCCC2)cc1 (configuration not stated)	-7.3	i	6*	-9.36*	i	65.5*	0.472	69.0%*	79.5%*	95.3*	i
CC(C)=CCC12Oc3cc(O)ccc3C1(O)Oc1cc(O)c([C@H]3C=C(C)CC(c4ccc(O)cc4O)[C@H]3C(=O)c3ccc(O)cc3O)c(O)c1C2=O (some centres not stated)	-4.2	i	i	nt	i	nt	nt	nt	nt	nt	nt
CC(C)N(C(C)C)S(=O)(=O)c1ccc(N2CCc3ccccc3C2)nc1	-10.0	i	i	i	i	nt	nt	nt	nt	nt	nt	KCNK9 inh conf=i;Kir2-1 spec=i;HEK293 Tl ctr=i
O=C(CCl)N(c1ccc(Cl)cc1)c1c[nH]c2ccccc12	-17.1	i	i	i	i	nt	nt	nt	nt	nt	nt	KCNK9 inh conf=i;Kir2-1 spec=i;HEK293 Tl ctr=i
Cc1cccc(C)c1-c1ccc(CN2C(CC(C)C)C(=O)N(Cc3cn(CCO)nn3)CCS2(=O)=O)cc1 (configuration not stated)	nt	nt	nt	i	nt	nt	nt	nt	nt	nt	nt
CC(OC(=O)/C=C/c1ccccc1)C(=O)N1CCc2ccccc21 (configuration not stated)	-6.2	i	i	i	i	nt	nt	nt	nt	nt	nt
